Laboratory results reported in ChEMBL document CHEMBL5316274 (J Med Chem, 2023).
Active and inactive are the calls of the source. The rule behind the calls is not given here.

Experiments:
Mu-type opioid receptor [1] = target: T1, Mu-type opioid receptor (Mus musculus, UniProt P42866); assay: Binding affinity to mouse mu opioid receptor expressed in CHO cell membrane assessed as [35S]GTPgammaS binding incubated for 1.5 hrs by liquid scintillation counter analysis; type: cell membranes
Method in brief: (§1)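 MOR [35S]GTPγS functional assay in MOR-CHO membranes (Bmax about 2.5–4 pmol/mg). Efficacy is expressed as % of the maximal stimulation by full agonist DAMGO.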

[2] = target: Kappa-type opioid receptor (Mus musculus, UniProt P33534); assay: Binding affinity to mouse kappa opioid receptor expressed in CHO cell membrane assessed as inhibition constant incubated for 1.5 hrs by competitive radioligand binding assay; type: cell membranes
[3] = target: Mu-type opioid receptor (Mus musculus) (UniProt P42866); assay: Binding affinity to mouse mu opioid receptor expressed in CHO cell membrane assessed as stimulation of [35S]-GTPgammaS binding by measuring maximal efficacy incubated for 1.5 hrs by scintillation spectroscopy analysis relative DAMGO; type: cell membranes; method in brief: as §1
Mus musculus [4] = assay: Antinociceptive activity in Swiss Webster mouse assessed as increase in latency to tail withdrawal at 10 mg/kg, sc observed for 20 mins by warm water tail immersion assay; type: functional, organism-based
Method in brief: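 Male Swiss-Webster mice (23–35 g, 7–8 weeks), n = 5. Compound given 10 mg/kg s.c. at time 0. Tail-flick latency is measured in 56 ± 0.1 °C water and expressed as % maximum possible effect against saline vehicle.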

Mu-type opioid receptor [5] = target: T1, Mu-type opioid receptor; assay: Binding affinity to mouse mu opioid receptor expressed in CHO cell membrane assessed as inhibition constant incubated for 1.5 hrs by competitive radioligand binding assay; type: cell membranes
Mus musculus [6] = assay: Effect of compound on chronic morphine pelleted Swiss Webster mouse model assessed as decrease in wet-dog shake symptom at 10 to 80 mg/kg, sc and measured for 20 mins by withdrawal assay; type: functional, organism-based; conditions: dose 10-80 mg/kg
Method in brief: (§2)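 Male Swiss-Webster mice made dependent with chronic morphine pellets. Compound is injected and wet-dog shakes, paw tremors and jumps are counted over 20 min after each injection.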

[7] = Protein binding in human plasma at 10 uM and measured upto 24 hrs by equilibrium dialysis based MS analysis; type: ADME, cell-free
[8] = Metabolic stability in human liver microsomes assessed as half life; type: ADME, Microsome
Method in brief: (§3)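 Human or rat liver microsomal stability, run by a contract lab. Half-life and hepatic CLint are reported.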

Mu-type opioid receptor [9] = target: T1, Mu-type opioid receptor; assay: Antagonist activity at mouse mu opioid receptor expressed in CHO cells co-expressing Gqi5 assessed as inhibition of DAMGO induced increase in intracellular calcium flux incubated for 15 mins by Calcium flux assay; type: functional, cell-based
Method in brief: (§4)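 MOR-CHO cells transiently transfected with Gqi5 (4 h at 37 °C, 5% CO2), replated and used 48 h post-transfection. For antagonist mode DAMGO is then added. Fluorescence (RFU) is read for 90 s and peak values are taken. IC50 comes from non-linear regression. Triplicates, at least four experiments.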

[10] = Efflux ratio of apparent permeability in human Caco-2 cells; type: ADME, cell-based
[11] = Protein binding in rat plasma at 10 uM and measured upto 24 hrs by equilibrium dialysis based MS analysis; type: ADME, cell-free
Mus musculus [12] = assay: Antinociceptive activity in sc dosed Swiss Webster mouse assessed as inhibition of morphine induced latency to tail withdrawal preincubated for 5 mins followed by morphine addition and measured after 20 mins by warm water tail immersion assay; type: functional; conditions: 25 min
Method in brief: (§5)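 Male Swiss-Webster mice (n = 5). Compound is given s.c. at time 0 (10 mg/kg in the single-dose screen, a dose range for AD50), and morphine 10 mg/kg follows 5 min later. Tail flick is tested in 56 ± 0.1 °C water 20 min after morphine and scored as % MPE. Saline and morphine alone are the controls.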

[13] = target: Kappa-type opioid receptor (Mus musculus) (UniProt P33534); assay: Binding affinity to mouse kappa opioid receptor expressed in CHO cell membrane assessed as stimulation of [35S]-GTPgammaS binding by measuring maximal efficacy incubated for 1.5 hrs by scintillation spectroscopy analysis relative U50488H; type: cell membranes; conditions: filed as modulator
Method in brief: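 KOR [35S]GTPγS functional assay in KOR-expressing CHO membranes. Efficacy is expressed as % of the maximal stimulation by full agonist U50,488H, with EC50 also determined. Mean of at least three independent experiments.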

Mus musculus [14] = species on record: Mus musculus; assay: Selectivity ratio, ratio of Ki for binding affinity to mouse kappa opioid receptor expressed in CHO cell membrane to Ki for binding affinity to mouse mu opioid receptor expressed in CHO cell membrane
[15] = Metabolic stability in rat liver microsomes assessed as half life; type: ADME, Microsome; method in brief: as §3
[16] = target: Voltage-gated inwardly rectifying potassium channel KCNH2 (Homo sapiens, UniProt Q12809); assay: Inhibition of human ERG expressed in CHO-K1 cells with holding potential of -80 mV by automated patch clamp assay; conditions: CHO-K1 cells expressing human ERG
Mus musculus [17] = assay: Effect of compound on chronic morphine pelleted Swiss Webster mouse model assessed as decrease in paw tremors symptom at 10 to 80 mg/kg, sc and measured for 20 mins by withdrawal assay; type: functional, organism-based; conditions: dose 10-80 mg/kg; method in brief: as §2
Mus musculus [18] = assay: Effect of compound on chronic morphine pelleted Swiss Webster mouse model assessed as decrease in jump symptom at 40 mg/kg, sc and measured for 20 mins by withdrawal assay; type: functional, organism-based; method in brief: as §2
[19] = target: Kappa-type opioid receptor (Mus musculus) (UniProt P33534); assay: Binding affinity to mouse kappa opioid receptor expressed in CHO cell membrane assessed as stimulation of [35S]-GTPgammaS binding by measuring maximal efficacy incubated for 1.5 hrs by scintillation spectroscopy analysis relative SNC80; type: cell membranes
Mus musculus [20] = assay: Antinociceptive activity in Swiss Webster mouse assessed as inhibition of morphine induced latency to tail withdrawal at 10 mg/kg, sc preincubated for 5 mins followed by morphine addition and measured after 20 mins by warm water tail immersion assay; type: functional, organism-based; conditions: time 25.0 min; method in brief: as §5
[21] = target: Mu-type opioid receptor (Mus musculus) (UniProt P42866); assay: Agonist activity at mouse mu opioid receptor expressed in CHO cells co-expressing Gqi5 assessed as increase in intracellular calcium level incubated for 15 mins by Calcium flux assay; type: functional, cell-based
Method in brief: as §4, with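 “post-transfection. Cells are loaded with fluo-4 AM plus probenecid in HBSS–HEPES buffer for 45 min, then exposed to compound for 15 min (agonist mode 0.3 nM to 3 μM).” for “post-transfection.”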

Mus musculus [22] = assay: Effect of compound on chronic morphine pelleted Swiss Webster mouse model assessed as decrease in jump symptom at 50 mg/kg, sc and measured for 20 mins by withdrawal assay; type: functional, organism-based
Mus musculus [23] = assay: Effect of compound on chronic morphine pelleted Swiss Webster mouse model assessed as decrease in paw tremors symptom at 50 mg/kg, sc and measured for 20 mins by withdrawal assay; type: functional, organism-based
Mus musculus [24] = assay: Effect of compound on chronic morphine pelleted Swiss Webster mouse model assessed as decrease in wet-dog shake symptom at 50 mg/kg, sc and measured for 20 mins by withdrawal assay; type: functional, organism-based
Mus musculus [25] = assay: Effect of compound on chronic morphine pelleted Swiss Webster mouse model assessed as decrease in paw tremors symptom at 1 mg/kg, sc and measured for 20 mins by withdrawal assay; type: functional, organism-based; method in brief: as §2
Mus musculus [26] = assay: Effect of compound on chronic morphine pelleted Swiss Webster mouse model assessed as decrease in wet-dog shake symptom at 1 mg/kg, sc and measured for 20 mins by withdrawal assay; type: functional, organism-based; method in brief: as §2
Mus musculus [27] = assay: Effect of compound on chronic morphine pelleted Swiss Webster mouse model assessed as decrease in jump symptom at 1 mg/kg, sc and measured for 20 mins by withdrawal assay; type: functional, organism-based; method in brief: as §2
[28] = Selectivity ratio, ratio of Ki for binding affinity to human delta opioid receptor expressed in CHO cell membrane to Ki for binding affinity to mouse mu opioid receptor expressed in CHO cell membrane

Row | SMILES | EC50 (Mu-type opioid receptor [1]) | Ki [2] | Emax ([3]; filed as modulator) | Activity (Mus musculus [4]) | Ki (Mu-type opioid receptor [5]) | Ratio Ki (Mus musculus [14]) | Emax [3] | Activity (Mus musculus [20]) | Ratio Ki [28] | further results
1 | Cc1c[nH]c2c(C(=O)N[C@@H]3CC[C@@]4(O)[C@H]5Cc6ccc(O)c7c6[C@@]4(CCN5CC4CC4)[C@H]3O7)cccc12 | 1.22 nM | 1.01 nM | 44% | Active | 0.46 nM | – | – | – | – | –
2 | Cc1cc2cccc(C(=O)N[C@H]3CC[C@@]4(O)[C@H]5Cc6ccc(O)c7c6[C@@]4(CCN5CC4CC4)[C@H]3O7)c2[nH]1.Cl | 3.86 nM | 2.1 nM | – | – | 0.59 nM | 3.6 | 12% | Active | – | Activity (Mus musculus [6]): inactive; PPB [7]: 99%; t1/2 [8]: > 1 h; IC50 (Mu-type opioid receptor [9]): 87.5 nM; Ratio [10]: 2.2; PPB [11]: 96%; ED50 (Mus musculus [12]): 10.6 mg/kg; Emax [13]: 73.9%; t1/2 [15]: > 1 h; IC50 [16]: 0.14 nM; Activity (Mus musculus [17]): Active; Activity (Mus musculus [18]): Active; Emax [19]: 26.7%; Activity [21]: inactive
3 | O=C(N[C@H]1CC[C@@]2(O)[C@H]3Cc4ccc(O)c5c4[C@@]2(CCN3CC2CC2)[C@H]1O5)c1cccc2cc[nH]c12 | – | – | – | – | – | – | 19.1% | – | – | Activity (Mus musculus [22]): inactive; ED50 (Mus musculus [12]): 2.07 mg/kg; Activity (Mus musculus [23]): Active; Emax [13]: 48.3%; Activity (Mus musculus [24]): inactive; Emax ([19]; filed as modulator): 76.8%
4 | C=CCN1CC[C@]23c4c5ccc(O)c4O[C@H]2C(=O)CC[C@@]3(O)[C@H]1C5 | – | – | – | – | – | – | – | – | – | Activity (Mus musculus [25]): Active; Activity (Mus musculus [26]): Active; Activity (Mus musculus [27]): Active
5 | O=C(N[C@@H]1CC[C@@]2(O)[C@H]3Cc4ccc(O)c5c4[C@@]2(CCN3CC2CC2)[C@H]1O5)c1cccc2c(Cl)c[nH]c12 | 1.05 nM | – | 59.5% | Active | 0.62 nM | 0.5 | – | – | 7.2 | –
6 | O=C(N[C@@H]1CC[C@@]2(O)[C@H]3Cc4ccc(O)c5c4[C@@]2(CCN3CC2CC2)[C@H]1O5)c1cccc2c([N+](=O)[O-])c[nH]c12 | 1.13 nM | 0.8 nM | 60.9% | Active | 0.54 nM | 1.5 | – | – | 47.5 | –
7 | CC(C)c1c[nH]c2c(C(=O)N[C@@H]3CC[C@@]4(O)[C@H]5Cc6ccc(O)c7c6[C@@]4(CCN5CC4CC4)[C@H]3O7)cccc12 | 1.73 nM | 0.98 nM | – | – | 0.89 nM | 1.1 | 36.2% | inactive | 22.2 | –
8 | O=C(N[C@H]1CC[C@@]2(O)[C@H]3Cc4ccc(O)c5c4[C@@]2(CCN3CC2CC2)[C@H]1O5)c1cccc2c(Br)c[nH]c12 | 2.46 nM | 5.28 nM | – | – | 0.93 nM | 5.7 | 14.9% | inactive | 20.6 | –
